Assay results: ChEMBL document CHEMBL1147053, “HIV protease inhibitors block the zinc metalloproteinase ZMPSTE24 and lead to an accumulation of prelamin A in cells” (Proc Natl Acad Sci U S A, 2007)
Active and inactive are the calls of the source. The calls are words filed in the database; no cut-off is given here.

Columns and labels:
[1] = target: T1, CAAX prenyl protease 2 (Mus musculus) (UniProt P57791); assay: Inhibition of mouse RCE1 expressed in delta ste24 delta rce1 yeast
T1 sequence (whole entry): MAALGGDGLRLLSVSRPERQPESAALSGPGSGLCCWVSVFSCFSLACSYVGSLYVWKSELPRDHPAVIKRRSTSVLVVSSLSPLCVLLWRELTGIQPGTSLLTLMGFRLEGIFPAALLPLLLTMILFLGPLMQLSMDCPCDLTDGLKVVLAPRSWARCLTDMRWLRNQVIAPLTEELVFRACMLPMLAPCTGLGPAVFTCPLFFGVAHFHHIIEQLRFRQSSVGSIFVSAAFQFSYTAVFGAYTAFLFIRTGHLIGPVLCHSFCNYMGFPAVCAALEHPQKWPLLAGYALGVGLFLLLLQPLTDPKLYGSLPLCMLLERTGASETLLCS
In short: (§1)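 Coupled endoproteolysis/methylation assay. Δste24Δrce1 yeast membranes overexpressing mouse ZMPSTE24 or RCE1 (5 μg) plus CH2733 Ste14p membranes (8 μg) were incubated with farnesylated 15-mer a-factor peptide (5 μM for ZMPSTE24, 25 μM for RCE1) and 20 μM [¹⁴C]SAM in 100 mM Tris·HCl pH 7.5 for 30 min at 30°C. Reactions were stopped with NaOH/SDS, and base-releasable [¹⁴C]methanol was measured by vapor diffusion. IC50 values were fitted.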

[2] = target: T2, CAAX prenyl protease 1 homolog (Mus musculus, UniProt Q80W54); assay: Inhibition of mouse ZMPSTE24 expressed n delta ste24 delta rce1 yeast; in short: as §1
T2 sequence (Q80W54 whole entry): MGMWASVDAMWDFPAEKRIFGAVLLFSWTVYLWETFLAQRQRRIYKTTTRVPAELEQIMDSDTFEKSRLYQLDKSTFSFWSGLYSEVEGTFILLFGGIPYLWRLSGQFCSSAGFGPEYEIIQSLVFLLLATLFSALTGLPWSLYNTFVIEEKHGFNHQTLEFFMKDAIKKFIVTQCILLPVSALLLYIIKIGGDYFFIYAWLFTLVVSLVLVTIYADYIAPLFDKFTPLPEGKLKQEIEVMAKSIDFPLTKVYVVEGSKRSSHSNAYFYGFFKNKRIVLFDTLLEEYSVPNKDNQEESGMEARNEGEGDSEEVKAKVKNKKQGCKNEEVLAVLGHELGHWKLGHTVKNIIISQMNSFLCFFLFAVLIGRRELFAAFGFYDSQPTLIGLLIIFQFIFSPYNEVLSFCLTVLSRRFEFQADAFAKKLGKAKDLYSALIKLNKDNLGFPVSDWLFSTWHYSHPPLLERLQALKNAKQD

[3] = system: HEK293; assay: Toxicity in HEK293 cells transfected with GFP-prelamin A construct assessed as accumulation of uncleaved protein by Western blot; conditions: human
[4] = system: Fibroblast; assay: Effect on HDJ2 farnesylation in mouse fibroblast cells at 20 uM after 24 hrs by Western blot; format: functional, cell-based
In short: (§2)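 Wild-type fibroblasts exposed 24 h to drug (20 μM) or DMSO vehicle, with GGTI-298 (15 μM) and FTI (5 μM) run alongside. Isoprenylation was judged by band mobility on Western blots. HDJ-2 extracts were resolved on 15% acrylamide/0.08% bisacrylamide SDS/PAGE; Rap1A was probed with anti-Rap1A and anti-Rap1 antibodies.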

[5] = system: Fibroblast; assay: Effect on Rap1A isoprenylation in mouse fibroblast cells at 20 uM after 24 hrs by Western blot; format: functional, cell-based; in short: as §2
[6] = Inhibition of farnesyl transferase
In short: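 FTase (50 ng) was incubated with 500 nM [³H]FPP and 1 μM recombinant H-Ras substrate for 10 min at 30°C, with or without drug. Protein was precipitated and glass-fibre filtered, and incorporated radiolabelled isoprenoid was counted by scintillation. Values are the mean of triplicate determinations.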

[7] = target: Protein-S-isoprenylcysteine O-methyltransferase (Homo sapiens) (UniProt O60725); assay: Inhibition of human ICMT expressed in yeast assessed as methylation of N-acetyl-farnesylcysteine
Chain of Protein-S-isoprenylcysteine O-methyltransferase (Homo sapiens) (O60725 whole entry): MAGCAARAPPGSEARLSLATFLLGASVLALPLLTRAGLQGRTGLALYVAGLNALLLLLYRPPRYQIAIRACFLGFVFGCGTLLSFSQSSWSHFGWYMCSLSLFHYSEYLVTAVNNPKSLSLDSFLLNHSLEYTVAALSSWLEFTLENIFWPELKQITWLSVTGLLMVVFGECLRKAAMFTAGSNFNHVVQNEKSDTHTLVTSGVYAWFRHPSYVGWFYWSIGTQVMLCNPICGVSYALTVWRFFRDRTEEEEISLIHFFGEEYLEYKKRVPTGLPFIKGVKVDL

[8] = system: Fibroblast; assay: Effect on change in ZMPSTE24 mRNA expression level in mouse fibroblasts at 20 uM after 10 days by PCR; format: functional, cell-based
[9] = system: Fibroblast; assay: Effect on change in ZMPSTE24 protein level in mouse fibroblasts at 20 uM after 10 days by Western blot; format: functional, cell-based
[10] = Toxicity in RCE1 deficient mouse fibroblast cells assessed as accumulation of prelamin A at 20 uM after 24 hrs by Western blot; format: cell-based
In short: (§3)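 Rce1−/− or Icmt−/− mouse embryonic fibroblasts were treated 24 h with drug (20 μM) or DMSO, with FTI (5 μM) as a comparator. Extracts were run on 4–12% Bis-Tris gels and Western blotted for lamin A/C and prelamin A, using antiserum "b", which recognises both farnesylated and nonfarnesylated forms.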

[11] = Toxicity in human AG08470 cells assessed as accumulation of prelamin A at 20 uM after 10 days by Western blot; format: cell-based; conditions: 240 h
In short: (§4)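 WT human fibroblasts were cultured in MEM or DMEM with 10% FBS at 37°C, 5% CO₂, then treated 10 days with drug (20 μM), FTI (5 μM) or DMSO. Western blots were probed for lamin A/C, prelamin A antisera "a" (nonfarnesylated only) and "b", and actin. Prelamin A was quantified by image analysis relative to lamin C and to mature lamin A.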

[12] = Toxicity in human AG07095 cells assessed as accumulation of prelamin A at 20 uM after 10 days by Western blot; format: cell-based; conditions: 240 h; in short: as §4
[13] = Toxicity in mouse fibroblast cells assessed as accumulation of prelamin A at 20 uM after 48 hrs by Western blot; format: cell-based
In short: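 Mouse fibroblasts were exposed 48 h to drug (20 μM), FTI (5 μM) or DMSO. Prelamin A was detected on Western blots of cell extracts.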

[14] = Toxicity in ICMT deficient mouse fibroblast cells assessed as accumulation of prelamin A at 20 uM after 24 hrs by Western blot; format: cell-based; in short: as §3
[15] = Toxicity in mouse fibroblast cells assessed as accumulation of prelamin A at 20 uM after 10 days by Western blot; format: cell-based; conditions: 240 h
In short: (§5)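 WT mouse fibroblasts were treated 10 days with drug (NVP at 200 and 400 μM; STV at 20 and 40 μM; LPV at 20 μM) or DMSO vehicle. Prelamin A accumulation was assessed on Western blots of cell extracts.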

[16] = system: HeLa; assay: Toxicity in human HeLa cells transfected with GFP-prelamin A construct assessed as accumulation of uncleaved protein at 20 uM by Western blot; format: cell-based
In short: (§6)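 Cells were transiently transfected at 80% confluency with a GFP fused to the C-terminal 118 aa of prelamin A. Four hours later, the medium was changed to MEM/10% FBS and drug was added for 18 h (overnight). Uncleaved and cleaved fusion protein were resolved on Western blots probed with anti-GFP and anti-prelamin A antibodies.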

[17] = system: HEK293; assay: Toxicity in HEK293 cells transfected with GFP-prelamin A construct assessed as accumulation of uncleaved protein at 20 uM by Western blot; format: cell-based; conditions: human, hek293, 20 µM; in short: as §6
[18] = Toxicity in mouse fibroblast cells assessed as accumulation of prelamin A at 40 uM after 10 days by Western blot; format: cell-based; conditions: 240 h; in short: as §5
[19] = Toxicity in mouse fibroblast cells assessed as accumulation of prelamin A at 200 uM after 10 days by Western blot; format: cell-based; conditions: 240 h
In short: (§7)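 Wild-type mouse fibroblasts were grown at 37 °C in 5% CO₂ in MEM or DMEM with 10% FBS, 2 mM L-glutamine and vitamin/amino acid supplements. Cells were exposed for 10 days to drug (200 mM DMSO stock) or DMSO vehicle. Extracts were run on 4–12% Bis-Tris gels and immunoblotted for lamin A/C, prelamin A (antiserum "b", 1:4,000) and actin.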

[20] = Toxicity in mouse fibroblast cells assessed as accumulation of prelamin A at 400 uM after 10 days by Western blot; format: cell-based; conditions: 240 h; in short: as §7

Row | SMILES | Activity [1] | IC50 [2] | Activity [6] | Activity [13] | Activity [15] | Activity [16] | other results
1 | CCC[C@@]1(CCc2ccccc2)CC(O)=C([C@H](CC)c2cccc(NS(=O)(=O)c3ccc(C(F)(F)F)cn3)c2)C(=O)O1 [TIPRANAVIR] | inactive | 1.2 µM |  |  |  |  | Activity [3]: Toxic
2 | Cc1cccc(C)c1OCC(=O)N[C@@H](Cc1ccccc1)[C@@H](O)C[C@H](Cc1ccccc1)NC(=O)[C@H](C(C)C)N1CCCNC1=O [LOPINAVIR] | inactive | 18.4 µM | inactive | Toxic | Toxic | Toxic | Activity [4]: inactive; Activity [5]: inactive; Activity [7]: inactive; Activity [8]: inactive; Activity [9]: inactive; Activity [10]: Toxic; Activity [11]: Toxic; Activity [12]: Toxic; Activity [14]: Toxic; Activity [17]: Toxic
3 | Cc1cn([C@H]2C=C[C@@H](CO)O2)c(=O)[nH]c1=O [STAVUDINE] |  |  |  |  | Non-toxic | Non-toxic | Activity [18]: Non-toxic
4 | COC(=O)N[C@H](C(=O)N[C@@H](Cc1ccccc1)[C@@H](O)CN(Cc1ccc(-c2ccccn2)cc1)NC(=O)[C@@H](NC(=O)OC)C(C)(C)C)C(C)(C)C [ATAZANAVIR] |  |  | inactive | Toxic |  | Toxic | 
5 | Cc1ccnc2c1NC(=O)c1cccnc1N2C1CC1 [NEVIRAPINE] |  |  |  |  |  | Non-toxic | Activity [19]: Non-toxic; Activity [20]: Non-toxic
